In one test the test system is MKN-45. The test can be described thus: Cytotoxicity against c-Met-dependent human MKN45 cells assessed as growth inhibition after 72 hrs by MTT assay. Conditions: MKN-45, 72 h. A general note: Tetrazolium assays rely on reduction of a dye to a coloured formazan, in cell work by metabolically active cells.
A further test deals with HT-29. The test can be described thus: Cytotoxicity against c-Met-dependent human HT-29 cells assessed as growth inhibition after 72 hrs by MTT assay. Particulars: HT-29, 72 h.
Another test has as its system A549. The test can be described thus: Cytotoxicity against c-Met-dependent human A549 cells assessed as growth inhibition after 72 hrs by MTT assay. Conditions: A549, 72 h.
Test [1] is described as follows: Cytotoxicity against c-Met-independent human H460 cells assessed as growth inhibition after 72 hrs by MTT assay. Particulars: NCI-H460, 72 h.
The test system of another test is SMMC-7721. The test can be described thus: Cytotoxicity against c-Met-dependent human SMMC7721 cells assessed as growth inhibition after 72 hrs by MTT assay. It is filed as functional, cell-based. Conditions: SMMC-7721, 72 h. The gist of the method:
(§1)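 Cells grown in MEM with 10% FBS. About 4×10³ cells/well were seeded and incubated 24 h at 37 °C, 5% CO₂, then exposed to compound for 72 h. MTT was added (terminal 5 µg/mL) for 4 h at 37 °C, and formazan was dissolved in DMSO. IC50 is the mean of three determinations.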

The nature of test [2]: Cytotoxicity against c-Met-dependent human U87MG cells assessed as growth inhibition after 72 hrs by MTT assay. The format is functional, cell-based, U-87MG ATCC. Conditions: U-87 MG. The gist of the method: as §1

One may read the IC50 as the concentration that gives 50% inhibition. With `COc1cc2c(Oc3ccc(NC(=O)c4nn(-c5ccc(F)cc5Br)c5ccccc5c4=O)cc3F)ccnc2cc1OCCCN1CCCC1`, the IC50 was 1720 nM with MKN-45, 2910 nM in the test with HT-29, 1030 nM with A549 and 3650 nM in test [1].
With `COc1cc2c(Oc3ccc(NC(=O)c4nn(-c5ccccc5)c5ccccc5c4=O)cc3F)ccnc2cc1OCCCN1CCOCC1`, the IC50 stood at 1130 nM in the test on SMMC-7721; 1460 nM in test [2]; 960 nM in the test on MKN-45; 1170 nM in the test on HT-29; 570 nM in the test with A549; 690 nM in test [1].
Take `COc1cc2c(Oc3ccc(NC(=O)c4nn(-c5ccccc5Cl)c5ccccc5c4=O)cc3F)ccnc2cc1OCCCN1CCOCC1`: the IC50 in the test with SMMC-7721 is 920 nM; in test [2], 1690 nM; in the test on MKN-45 it was 10 nM; with HT-29 it was 240 nM; in the test with A549 it was 30 nM; in test [1], 10 nM.
Consider `COc1cc2c(Oc3ccc(NC(=O)c4nn(-c5ccccc5C(F)(F)F)c5ccccc5c4=O)cc3F)ccnc2cc1OCCCN1CCOCC1`, for which the IC50 with SMMC-7721 amounted to 840 nM; in test [2], 1480 nM; in the test on MKN-45 it was 20 nM; in the test on HT-29 it was 510 nM; in the test on A549, 60 nM; in test [1] it was 80 nM.
For `COc1cc2c(Oc3ccc(NC(=O)c4nn(-c5ccccc5OC(F)(F)F)c5ccccc5c4=O)cc3F)ccnc2cc1OCCCN1CCOCC1`, the IC50 in test [2] is 1040 nM; in the test on MKN-45 it was 760 nM; in the test on HT-29, 1120 nM; in the test on A549, 480 nM; in test [1] it was 620 nM.
Taken in the same sequence, the figures for `COc1cc2c(Oc3ccc(NC(=O)c4nn(-c5ccc(C)cc5)c5ccccc5c4=O)cc3F)ccnc2cc1OCCCN1CCOCC1` were 1970 nM, 680 nM, 3200 nM, 1100 nM and 2100 nM.
Taken in the same sequence, the figures for `COc1cc2c(Oc3ccc(NC(=O)c4nn(-c5cc(C)ccc5C)c5ccccc5c4=O)cc3F)ccnc2cc1OCCCN1CCOCC1` were 1360 nM, 30 nM, 1150 nM, 750 nM and 590 nM.
Take `COc1cc2c(Oc3ccc(NC(=O)c4nn(-c5ccccc5F)c5cc(F)ccc5c4=O)cc3F)ccnc2cc1OCCCN1CCCCC1`: the IC50 in the test on MKN-45 was 2790 nM; in the test on HT-29, 5070 nM; in the test on A549 it was 3270 nM; in test [1], 3280 nM.
Taken in the same sequence, the figures for `COc1cc2c(Oc3ccc(NC(=O)c4nn(-c5ccccc5Cl)c5cc(F)ccc5c4=O)cc3F)ccnc2cc1OCCCN1CCCCC1` were 1620 nM, 2470 nM, 1820 nM and 1510 nM.
For `COc1cc2c(Oc3ccc(NC(=O)c4nn(-c5ccccc5F)c5cc(F)ccc5c4=O)cc3F)ccnc2cc1OCCCN1CCOCC1` the same measures were 1540 nM, 2950 nM, 2040 nM and 2250 nM.
Taken in the same sequence, the figures for `COc1cc2c(Oc3ccc(NC(=O)c4nn(-c5ccccc5Cl)c5cc(F)ccc5c4=O)cc3F)ccnc2cc1OCCCN1CCC(C)CC1` were 1560 nM, 1370 nM, 1050 nM and 1250 nM.
On to `COc1cc2c(Oc3ccc(NC(=O)c4nn(-c5ccc(Cl)cc5Cl)c5ccccc5c4=O)cc3F)ccnc2cc1OCCCN1CCCCC1`, for which the IC50 in the test with MKN-45 amounted to 590 nM; in the test on HT-29, 990 nM; in the test with A549 it was 470 nM; in test [1], 1030 nM.
For `COc1cc2c(Oc3ccc(NC(=O)c4nn(-c5c(Cl)cccc5Cl)c5ccccc5c4=O)cc3F)ccnc2cc1OCCCN1CCCCC1`, the IC50 in test [2] was 1360 nM; with MKN-45, 390 nM; in the test on HT-29 it was 1150 nM; in the test on A549, 410 nM; in test [1], 770 nM.
On to `COc1cc2c(Oc3ccc(NC(=O)c4nn(-c5ccc(C)cc5C)c5ccccc5c4=O)cc3F)ccnc2cc1OCCCN1CCCCC1`, for which the IC50 with MKN-45 came out at 1850 nM; in the test with HT-29 it was 3560 nM; in the test on A549 it was 1280 nM; in test [1], 1570 nM.
For `COc1cc2c(Oc3ccc(NC(=O)c4nn(-c5ccccc5F)c5ccccc5c4=O)cc3F)ccnc2cc1OCCCN1CCC(C)CC1`, the IC50 in the test with SMMC-7721 came out at 950 nM; in test [2], 1210 nM; with MKN-45, 580 nM; in the test with HT-29, 780 nM; in the test with A549, 330 nM; in test [1], 290 nM.
As to `COc1cc2c(Oc3ccc(NC(=O)c4nn(-c5ccccc5Br)c5ccccc5c4=O)cc3F)ccnc2cc1OCCCN1CCC(C)CC1`, the IC50 in test [2] was 2160 nM; in the test with MKN-45 it was 280 nM; in the test on HT-29, 1340 nM; with A549, 350 nM; in test [1], 830 nM.
For `COc1cc2c(Oc3ccc(NC(=O)c4nn(-c5cccc(C(F)(F)F)c5)c5ccccc5c4=O)cc3F)ccnc2cc1OCCCN1CCC(C)CC1` the same measures were 730 nM, 160 nM, 1020 nM, 210 nM and 550 nM.
In the case of `COc1cc2c(Oc3ccc(NC(=O)c4nn(-c5ccc(F)cc5)c5ccccc5c4=O)cc3F)ccnc2cc1OCCCN1CCC(C)CC1`, the concentration for half-maximal inhibition (IC50) in the test on SMMC-7721 is 930 nM; in test [2] it was 1120 nM; in the test on MKN-45, 170 nM; with HT-29 it was 460 nM; in the test with A549, 150 nM; in test [1], 890 nM.
Regarding `COc1cc2c(Oc3ccc(NC(=O)c4nn(-c5ccc(C)cc5)c5ccccc5c4=O)cc3F)ccnc2cc1OCCCN1CCC(C)CC1`, the IC50 in the test on MKN-45 was determined as 1220 nM; with HT-29 it was 2850 nM; in the test with A549, 1050 nM; in test [1], 1990 nM.
With `COc1cc2c(Oc3ccc(NC(=O)c4nn(-c5c(Cl)cccc5Cl)c5ccccc5c4=O)cc3F)ccnc2cc1OCCCN1CCC(C)CC1`, the IC50 was determined as 820 nM in the test on SMMC-7721; 1040 nM in test [2]; 360 nM in the test on MKN-45; 920 nM with HT-29; 400 nM with A549; 650 nM in test [1].
As to `COc1cc2c(Oc3ccc(NC(=O)c4nn(-c5ccc(Cl)c(C(F)(F)F)c5)c5ccccc5c4=O)cc3F)ccnc2cc1OCCCN1CCC(C)CC1`, the 50% inhibitory concentration (IC50) with SMMC-7721 came out at 370 nM; in test [2] it was 540 nM; in the test on MKN-45, 140 nM; in the test with HT-29, 490 nM; in the test on A549, 240 nM; in test [1], 110 nM.
Regarding `COc1cc2c(Oc3ccc(NC(=O)c4nn(-c5cccc(C(F)(F)F)c5)c5ccccc5c4=O)cc3F)ccnc2cc1OCCCN1CCCC1`, the IC50 turned out to be 630 nM in the test on SMMC-7721; 850 nM in test [2]; 190 nM with MKN-45; 780 nM with HT-29; 300 nM in the test on A549; 1040 nM in test [1].
Turning to `COc1cc2c(Oc3ccc(NC(=O)c4nn(-c5ccc(F)c(F)c5)c5ccccc5c4=O)cc3F)ccnc2cc1OCCCN1CCCC1`, the IC50 with SMMC-7721 turned out to be 590 nM; in test [2], 1060 nM; in the test with MKN-45 it was 350 nM; in the test on HT-29 it was 1120 nM; in the test with A549 it was 260 nM; in test [1], 640 nM.
Take `COc1cc2c(Oc3ccc(NC(=O)c4nn(-c5c(Cl)cccc5Cl)c5ccccc5c4=O)cc3F)ccnc2cc1OCCCN1CCCC1`: the IC50 in the test with SMMC-7721 amounted to 840 nM; in test [2] it was 1250 nM; in the test on MKN-45, 350 nM; with HT-29, 1050 nM; with A549, 350 nM; in test [1] it was 370 nM.
On to `COc1cc2c(Oc3ccc(NC(=O)c4nn(-c5cc(C(F)(F)F)ccc5Cl)c5ccccc5c4=O)cc3F)ccnc2cc1OCCCN1CCCC1`, for which the half-inhibitory concentration (IC50) in test [2] stood at 1420 nM; in the test with MKN-45 it was 170 nM; in the test with HT-29, 1120 nM; in the test on A549, 200 nM; in test [1], 610 nM.
Taken in the same sequence, the figures for `COc1cc2c(Oc3ccc(NC(=O)c4nn(-c5cc(C)ccc5C)c5ccccc5c4=O)cc3F)ccnc2cc1OCCCN1CCCC1` were 2470 nM, 420 nM, 3050 nM, 1150 nM and 2030 nM.
Take `COc1cc2c(Oc3ccc(NC(=O)c4nn(-c5ccccc5Cl)c5ccccc5c4=O)cc3F)ccnc2cc1OCCCN1CCCCC1`: the IC50 in the test on SMMC-7721 turned out to be 420 nM; in test [2] it was 490 nM; in the test with MKN-45, 50 nM; with HT-29 it was 260 nM; in the test with A549, 43 nM; in test [1], 73 nM.
Regarding `COc1cc2c(Oc3ccc(NC(=O)c4nn(-c5ccccc5C(F)(F)F)c5ccccc5c4=O)cc3F)ccnc2cc1OCCCN1CCCCC1`, the IC50 in the test on SMMC-7721 was found to be 1350 nM; in test [2] it was 1160 nM; in the test with MKN-45 it was 27 nM; in the test with HT-29 it was 560 nM; with A549 it was 55 nM; in test [1], 81 nM.
Take `COc1cc2c(Oc3ccc(NC(=O)c4nn(-c5cccc(F)c5)c5ccccc5c4=O)cc3F)ccnc2cc1OCCCN1CCCCC1`: the IC50 was 2020 nM in the test with SMMC-7721; 2460 nM in test [2]; 140 nM with MKN-45; 1880 nM with HT-29; 110 nM with A549; 910 nM in test [1].
With `COc1cc2c(Oc3ccc(NC(=O)c4nn(-c5ccc(Br)cc5)c5ccccc5c4=O)cc3F)ccnc2cc1OCCCN1CCCCC1`, the IC50 in the test on SMMC-7721 stood at 840 nM; in test [2] it was 1600 nM; in the test on MKN-45 it was 450 nM; in the test with HT-29, 1140 nM; with A549, 530 nM; in test [1] it was 400 nM.

For the origin of these results see ChEMBL document CHEMBL2385045, “Discovery of novel 4-(2-fluorophenoxy)quinoline derivatives bearing 4-oxo-1,4-dihydrocinnoline-3-carboxamide moiety as c-Met kinase inhibitors” (Bioorg Med Chem, 2013).
